Laboratory results taken from paper PMC6655586 (Nature, 2019).

Tests used:
HTS cells = assay: Mitochondrial membrane potential; assay type: cell-based, mouse; conditions: 1 μM, 10 minutes
In short: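 HTS cells were exposed for 10 minutes to DMSO, test compound, FCCP, rotenone, antimycin A or oligomycin A, then mitochondrial membrane potential was quantified. Mean ± SD; n = 3 (FCCP, rotenone) or 4 (others).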

MEFs = assay: Western blot for ATF4 in MEFs; assay type: cell-based, mouse; conditions: 1 μM, 6 hours

| Compound | acute change of mitochondrial membrane potential (HTS cells) | ATF4 induction (MEFs) |
| --- | --- | --- |
| C=C(C)[C@H]1Cc2c(ccc3c2O[C@@H]2COc4cc(OC)c(OC)cc4[C@@H]2C3=O)O1 [rotenone] | acute reduction of membrane potential | ATF4 induction |
| oligomycin A | acute increase in mitochondrial membrane potential | ATF4 induction |
| CCCCCC[C@H]1C(=O)O[C@H](C)[C@H](NC(=O)c2cccc(NC=O)c2O)C(=O)O[C@@H](C)[C@@H]1OC(=O)CC(C)C [antimycin A] | acute reduction of membrane potential | ATF4 induction |
